Experiment [1] relates to Stenotrophomonas maltophilia. The experiment is described as follows: Antimicrobial activity against Stenotrophomonas maltophilia ATCC 13637 after 18 to 24 hrs by alamar blue assay. Format: functional. The following applies: Stenotrophomonas maltophilia, ATCC 13637; read-out: MIC. In a few lines: (§1)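 Broth microdilution per NCCLS in Mueller-Hinton broth, 8-point twofold dilutions, 384-well format. Exponential-phase cells at 5 × 10^5 cells/ml incubated with compound 18–24 h at 37 °C, then 20% Alamar blue added and fluorescence read. MIC90 taken as the lowest concentration preventing at least 90% bacterial growth.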
Background: Alamar Blue is a resazurin reagent that responds to reducing activity.

Experiment [2] deals with Staphylococcus aureus. The experiment is described as follows: Antimicrobial activity against methicillin-resistant Staphylococcus aureus ATCC 33592 after 18 to 24 hrs by alamar blue assay. Format: functional. The following applies: Staphylococcus aureus, ATCC 33592; read-out: MIC. In outline:
(§2)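 Broth microdilution per NCCLS standard, Mueller-Hinton broth, 8-point twofold dilutions; exponentially growing cells at 5 10^5 cells/ml with compound, 18–24 h at 37 C; 20% Alamar blue added, fluorescence read; MIC90 taken as lowest concentration preventing at least 90% growth.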

The test system of experiment [3] is Staphylococcus aureus. The experiment is described as follows: Antimicrobial activity against methicillin-resistant Staphylococcus aureus isolate NTUH4722 after 18 to 24 hrs by alamar blue assay. Format: functional. In a few lines: as §2
Experiment [4] concerns Acinetobacter baumannii. The experiment is described as follows: Antimicrobial activity against Acinetobacter baumannii ATCC 49139 after 18 to 24 hrs by alamar blue assay. Format: functional. The following applies: Acinetobacter baumannii, ATCC 49139; read-out: MIC. In outline: as §1
Experiment [5] concerns Bacillus subtilis. The experiment in a line: Antimicrobial activity against Bacillus subtilis ATCC 23857 after 18 to 24 hrs by alamar blue assay. Format: functional. In outline:
as §1

Experiment [6] relates to Escherichia coli. The experiment is described as follows: Antimicrobial activity against Escherichia coli ATCC […] after 18 to 24 hrs by alamar blue assay. The following applies: Escherichia coli; read-out: MIC. Format: functional. In outline: as §1
Experiment [7] has as its system Staphylococcus aureus. The experiment is described as follows: Antimicrobial activity against Staphylococcus aureus ATCC 29213 after 18 to 24 hrs by alamar blue assay.
Experiment [8] deals with Mycolicibacterium smegmatis. The experiment is described as follows: Antimicrobial activity against Mycobacterium smegmatis BCRC 11565 after 18 to 24 hrs by alamar blue assay. Format: functional. The conditions noted are these: Mycolicibacterium smegmatis, BCRC 11565; read-out: MIC. In a few lines:
as §1

The subject of experiment [9] is Pseudomonas aeruginosa. The experiment in a line: Antimicrobial activity against Pseudomonas aeruginosa ATCC 25619 after 18 to 24 hrs by alamar blue assay. Format: functional. The conditions noted are these: Pseudomonas aeruginosa, ATCC 25619; read-out: MIC. In a few lines: as §1
Experiment [10] concerns Staphylococcus aureus. The experiment in a line: Antimicrobial activity against oxacillin- and methicillin-resistant Staphylococcus aureus isolate Sa-OXA-R2 after 18 to 24 hrs by alamar blue assay. Format: functional. In outline: as §2
Experiment [11] can be described thus: Inhibition of transglycosylase assessed as inhibition of NBD- labelled lipid II polymerization. In a few lines: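 100 µM NBD-labelled lipid II incubated 30 min with full-length PBP (EC, SA or Mtb) and 10 ng/µl N-acetylmuramidase in 50 mM Tris-HCl pH 8.0, 10 mM MgCl2, 0.1% Triton X-100, 10% DMSO, 15% MeOH. Supernatant run on anion-exchange HPLC with 20 mM–0.5 M ammonium acetate gradient. Inhibition calculated from substrate peak-area percentage. IC50 determined. S. aureus strains share one SA enzyme.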

Experiment [12] concerns Serratia marcescens. The experiment in a line: Antimicrobial activity against Serratia marcescens ATCC 14756 after 18 to 24 hrs by alamar blue assay. Format: functional. The following applies: Serratia marcescens, ATCC 14756; read-out: MIC. In a few lines:
as §1

MIC and IC90 data for 8 compounds are collected here from ChEMBL document CHEMBL1629439, “High-throughput identification of antibacterials against methicillin-resistant Staphylococcus aureus (MRSA) and the transglycosylase” (Bioorg Med Chem, 2010).

Converted amounts (≈) assume the structure as drawn.

The MIC is the least concentration at which growth counts as inhibited. As usually defined, the IC90 is the concentration needed for an effect of 90%.

As to `O=C(Nc1cc(Cl)ccc1Oc1ccc(Cl)c2ccccc12)c1cc(Cl)cc(Br)c1O`, the minimal inhibitory concentration (MIC) is 16 µg/mL (≈ 29.8 µM) in experiment [1]; 16 µg/mL (≈ 29.8 µM) in experiment [2]; not above 0.03 µg/mL in experiment [3]; 16 µg/mL (≈ 29.8 µM) in [4]; less than 0.03 µg/mL in experiment [5]; 8 µg/mL (≈ 14.9 µM) in experiment [6]. Further, the minimal inhibitory concentration (MIC) in experiment [7] was 8 µg/mL (≈ 14.9 µM); in experiment [8] it was 0.5 µg/mL (≈ 0.93 µM); in [9], 16 µg/mL (≈ 29.8 µM); in experiment [10], not above 0.03 µg/mL; in experiment [12], 16 µg/mL (≈ 29.8 µM). Also, the IC90 in [11] amounted to 100 µM.
In the case of `O=C(Nc1ccc(Oc2ccc(Cl)c3cccnc23)c(Cl)c1)c1cc(Br)cc(Br)c1O`, the MIC is 16 µg/mL (≈ 27.4 µM) in experiment [1]; 32 µg/mL (≈ 54.9 µM) in experiment [2]; not above 0.03 µg/mL in experiment [3]; 16 µg/mL (≈ 27.4 µM) in experiment [4]; less than 0.03 µg/mL in [5]; 8 µg/mL (≈ 13.7 µM) in experiment [6]. The minimum inhibitory concentration (MIC) in [7] is 16 µg/mL (≈ 27.4 µM); in experiment [8] it was 0.5 µg/mL (≈ 0.858 µM); in experiment [9] it was 16 µg/mL (≈ 27.4 µM); in [10], not above 0.03 µg/mL; in experiment [12], 16 µg/mL (≈ 27.4 µM). The IC90 in experiment [11] amounted to 100 µM.
Take `Cc1ccc(C(=O)c2cc(Cl)cc(NC(=O)c3cc(Br)cc(Br)c3O)c2Cl)cc1`: the MIC is 16 µg/mL (≈ 28.7 µM) in experiment [1]; more than 4 µg/mL in [2]; more than 4 µg/mL in [3]; 16 µg/mL (≈ 28.7 µM) in experiment [4]; less than 0.03 µg/mL in experiment [5]; 8 µg/mL (≈ 14.3 µM) in experiment [6]. For the same compound, the MIC in experiment [7] is more than 4 µg/mL; in [8], 0.5 µg/mL (≈ 0.896 µM); in experiment [9] it was 16 µg/mL (≈ 28.7 µM); in [10] it was more than 4 µg/mL; in experiment [12], 16 µg/mL (≈ 28.7 µM). In experiment [11], the concentration for an effect of 90% (IC90) came to 100 µM.
On to `O=C(c1ccc(Cl)cc1)c1cc(NC(=O)c2cc(Br)cc(Br)c2O)ccc1Br`, for which the MIC in experiment [1] is 16 µg/mL (≈ 27.2 µM); in experiment [2], not above 2 µg/mL; in experiment [3], not above 0.03 µg/mL; in experiment [4], 16 µg/mL (≈ 27.2 µM); in [5] it was less than 0.03 µg/mL; in experiment [6], 8 µg/mL (≈ 13.6 µM). For the same compound, the minimal inhibitory concentration (MIC) was not above 2 µg/mL in [7]; 0.5 µg/mL (≈ 0.85 µM) in experiment [8]; 16 µg/mL (≈ 27.2 µM) in experiment [9]; not above 0.03 µg/mL in [10]; 16 µg/mL (≈ 27.2 µM) in experiment [12]. For the same compound, the IC90 in experiment [11] was determined as 100 µM.
Consider `O=C(Nc1cc(Cl)cc(C(=O)c2ccc(Cl)cc2)c1Cl)c1cc(Cl)cc(Br)c1O`, for which the MIC was 16 µg/mL (≈ 30 µM) in experiment [1]; 0.5 µg/mL (≈ 0.936 µM) in experiment [2]; 1 µg/mL (≈ 1.87 µM) in [3]; 16 µg/mL (≈ 30 µM) in experiment [4]; less than 0.03 µg/mL in [5]; 8 µg/mL (≈ 15 µM) in experiment [6]. Besides, the MIC was determined as 0.5 µg/mL (≈ 0.936 µM) in experiment [7]; 0.5 µg/mL (≈ 0.936 µM) in experiment [8]; 16 µg/mL (≈ 30 µM) in experiment [9]; 0.5 µg/mL (≈ 0.936 µM) in [10]; 16 µg/mL (≈ 30 µM) in experiment [12]. Also, in experiment [11], the IC90 came to 100 µM.
On to `O=C(Nc1ccc(NS(=O)(=O)c2ccc(Cl)cc2)cc1Cl)c1cc(Cl)ccc1O`, for which the MIC in [1] is 16 µg/mL (≈ 33.9 µM); in [2], 32 µg/mL (≈ 67.8 µM); in experiment [3], not above 0.03 µg/mL; in [4] it was 16 µg/mL (≈ 33.9 µM); in experiment [5], less than 0.03 µg/mL; in [6] it was 8 µg/mL (≈ 17 µM). In addition, the MIC in experiment [7] is 16 µg/mL (≈ 33.9 µM); in experiment [8], 0.5 µg/mL (≈ 1.06 µM); in experiment [9] it was 16 µg/mL (≈ 33.9 µM); in experiment [10], not above 0.03 µg/mL; in [12], 16 µg/mL (≈ 33.9 µM). Besides, the IC90 in experiment [11] is more than 100 µM.
As to `O=C(Nc1cc(Cl)cc(C(=O)c2ccccc2)c1Cl)c1cc(Br)cc(Br)c1O`, the MIC in experiment [1] was 16 µg/mL (≈ 29.4 µM); in experiment [2], 8 µg/mL (≈ 14.7 µM); in [3], 4 µg/mL (≈ 7.35 µM); in [4], 16 µg/mL (≈ 29.4 µM); in experiment [5] it was less than 0.03 µg/mL; in experiment [6], 8 µg/mL (≈ 14.7 µM). For the same compound, the MIC in experiment [7] was 1 µg/mL (≈ 1.84 µM); in [8], 0.5 µg/mL (≈ 0.919 µM); in [9] it was 16 µg/mL (≈ 29.4 µM); in experiment [10], 4 µg/mL (≈ 7.35 µM); in experiment [12] it was 16 µg/mL (≈ 29.4 µM). The IC90 in experiment [11] worked out at 100 µM.
With `O=C(Nc1ccc(Sc2nc3ccccc3s2)c(Cl)c1)c1cc(Cl)cc(Cl)c1O`, the MIC in experiment [1] was 16 µg/mL (≈ 33.2 µM); in experiment [2], 4 µg/mL (≈ 8.3 µM); in experiment [3], not above 0.03 µg/mL; in experiment [4], 16 µg/mL (≈ 33.2 µM); in [5], less than 0.03 µg/mL; in experiment [6], 8 µg/mL (≈ 16.6 µM). Also, the MIC in [7] is 8 µg/mL (≈ 16.6 µM); in [8], 0.5 µg/mL (≈ 1.04 µM); in experiment [9], 16 µg/mL (≈ 33.2 µM); in experiment [10], not above 0.03 µg/mL; in experiment [12], 16 µg/mL (≈ 33.2 µM). Moreover, in [11], the IC90 is more than 100 µM.
